Reference: ChEMBL document CHEMBL4689842, “EUbOPEN Chemogenomics Library wave 1” (2021)
Values joined by “and” are separate entries in the source; they are usually repeats but may differ in a detail not shown here. Identical values can stand only once.

Test system: HEK-293T
Experiment: Multiplex assay against HEK293T;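 on Population Tubulin-Different-Phenotype (%): share of the cells with healthy nuclei that show this phenotype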
Type: toxicity, cell-based
Conditions: human
How it was run: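 Imaging took place on a CQ1 microscope at 37°C and 5% CO2 once compound had been added to live cells stained at seeding with Hoechst33342, BioTracker Green Microtubule Cytoskeleton Dye, MitoTracker Red and Annexin V Alexa Fluor 680. CellPathfinder machine-learning gating classed cells as Hoechst high-intensity objects or normal cells, classed normal cells as having healthy, pyknosed or fragmented nuclei, and classed pyknosed cells as mitotic or apoptotic. Tubulin, mitochondrial-mass and membrane-permeability phenotypes are per cents of the healthy-nucleus cells.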

[1] = 12 h, 1 µM, compound concentration 1 uM, replicate 1
[2] = 12 h, 1 µM, compound concentration 1 uM, replicate 2
[3] = 12 h, 10 µM, compound concentration 10 uM, replicate 1
[4] = 12 h, 10 µM, compound concentration 10 uM, replicate 2
[5] = 24 h, 1 µM, compound concentration 1 uM, replicate 1
[6] = 24 h, 1 µM, compound concentration 1 uM, replicate 2
[7] = 24 h, 10 µM, compound concentration 10 uM, replicate 1
[8] = 24 h, 10 µM, compound concentration 10 uM, replicate 2
[9] = 48 h, 1 µM, compound concentration 1 uM, replicate 1
[10] = 48 h, 1 µM, compound concentration 1 uM, replicate 2
[11] = 48 h, 10 µM, compound concentration 10 uM, replicate 1
[12] = 48 h, 10 µM, compound concentration 10 uM, replicate 2

## O=C(NCCCC1CCCCC1)c1ccc(CNC(=O)c2cnn(-c3ccccc3)c2C(F)(F)F)cc1 [SR-321]
[1]
  Population Apoptotic (%): 40% and 29% and 42%
  Population Fragmented Nuclei (%): 15% [middle of 4 runs]
  Population Healthy Nuclei (%): 31% and 37% and 67%
  Population Hoechst High Intensity Objects (%): 14% [middle of 4 runs]
  Population Membrane Permeable-Phenotype (%): 2% and 0% and 3%
  Population Mitotic Cells (%): 59% and 70% and 57%
  Population Normal (%): 85% and 83% and 90% and 88%
  Total Cell Count: 312 [middle of 4 runs]
[2]
  Population Apoptotic (%): 10% [middle of 4 runs]
  Population Fragmented Nuclei (%): 6% [middle of 4 runs]
  Population Healthy Nuclei (%): 42% [middle of 4 runs]
  Population Hoechst High Intensity Objects (%): 3% and 2% and 5%
  Population Membrane Permeable-Phenotype (%): 10% and 8% and 1%
  Population Mitochondria Different-Phenotype (%): 10% and 19% and 7%
  Population Mitotic Cells (%): 85% and 90% and 89% and 92%
  Population Normal (%): 96% and 97% and 94%
[3]
  Population Apoptotic (%): 50% [middle of 4 runs]
  Population Fragmented Nuclei (%): 16% [middle of 4 runs]
  Population Hoechst High Intensity Objects (%): 17% [middle of 4 runs]
  Population Membrane Permeable-Phenotype (%): 6% and 2% and 4%
  Population Mitotic Cells (%): 60% [middle of 4 runs]
  Population Normal (%): 86% and 81% and 82% and 89%
  Total Cell Count: 302 [middle of 4 runs]
[4]
  Population Healthy Nuclei (%): 38% [middle of 4 runs]
  Population Hoechst High Intensity Objects (%): 4% and 2% and 3%
  Population Membrane Permeable-Phenotype (%): 5% and 3% and 0%
  Population Mitotic Cells (%): 86% [middle of 4 runs]
  Population Normal (%): 95% and 97% and 96%
  Population Tubulin-Different-Phenotype (%): 32% [middle of 4 runs]
[5]
  Population Fragmented Nuclei (%): 13% [middle of 4 runs]
  Population Healthy Nuclei (%): 42% and 36% and 81%
  Population Hoechst High Intensity Objects (%): 15% [middle of 4 runs]
  Population Membrane Permeable-Phenotype (%): 2% [middle of 4 runs]
  Population Mitotic Cells (%): 59% and 54% and 58% and 86%
  Population Normal (%): 87% and 83% and 84% and 93%
  Total Cell Count: 361 [middle of 4 runs]
[6]
  Population Healthy Nuclei (%): 65% [middle of 4 runs]
  Population Hoechst High Intensity Objects (%): 2% and 3%
  Population Membrane Permeable-Phenotype (%): 11% [middle of 4 runs]
  Population Mitotic Cells (%): 82% and 89% and 94%
  Population Normal (%): 97% and 96%
  Population Tubulin-Different-Phenotype (%): 20% [middle of 4 runs]
[7]
  Population Apoptotic (%): 57% [middle of 4 runs]
  Population Fragmented Nuclei (%): 16% and 19% and 18%
  Population Membrane Permeable-Phenotype (%): 0% and 4% and 6%
  Population Mitotic Cells (%): 53% [middle of 4 runs]
  Population Normal (%): 81% and 80% and 85% and 93%
  Population Tubulin-Different-Phenotype (%): 59% and 53% and 26%
[8]
  Population Healthy Nuclei (%): 55% [middle of 4 runs]
  Population Hoechst High Intensity Objects (%): 3% and 4%
  Population Mitotic Cells (%): 73% and 81% and 95%
  Population Normal (%): 96% and 95%
  Population Tubulin-Different-Phenotype (%): 44% [middle of 4 runs]
[9]
  Population Apoptotic (%): 41% and 50% and 34%
  Population Fragmented Nuclei (%): 14% and 21% and 17%
  Population Healthy Nuclei (%): 34% and 40%
  Population Hoechst High Intensity Objects (%): 14% and 20%
  Population Membrane Permeable-Phenotype (%): 4% and 2%
  Population Mitochondria Different-Phenotype (%): 31% and 29%
  Population Mitotic Cells (%): 58% and 49% and 65%
  Population Normal (%): 85% and 79%
  Population Pyknosed Nuclei (%): 50% and 38% and 42%
  Population Tubulin-Different-Phenotype (%): 27% and 29%
  Total Cell Count: 401 and 332 and 411
[10]
  Population Apoptotic (%): 9% and 8% and 13%
  Population Fragmented Nuclei (%): 6% and 5%
  Population Healthy Nuclei (%): 79% and 76% and 82%
  Population Hoechst High Intensity Objects (%): 3% and 5%
  Population Membrane Permeable-Phenotype (%): 8% and 6%
  Population Mitochondria Different-Phenotype (%): 3% and 7% and 6%
  Population Mitotic Cells (%): 90% and 91% and 86%
  Population Normal (%): 96% and 94%
  Population Pyknosed Nuclei (%): 13% and 17% and 11%
  Population Tubulin-Different-Phenotype (%): 18% and 22% and 15%
  Total Cell Count: 377 and 459 and 394
[11]
  Population Apoptotic (%): 48% and 63% and 54%
  Population Fragmented Nuclei (%): 23% and 25%
  Population Healthy Nuclei (%): 28% and 27% and 18%
  Population Hoechst High Intensity Objects (%): 19% and 20% and 16%
  Population Membrane Permeable-Phenotype (%): 0% and 1%
  Population Mitochondria Different-Phenotype (%): 73% and 83%
  Population Mitotic Cells (%): 51% and 36% and 45%
  Population Normal (%): 80% and 79% and 83%
  Population Pyknosed Nuclei (%): 47% and 48% and 56%
  Population Tubulin-Different-Phenotype (%): 32% and 59%
  Total Cell Count: 274 and 281 and 324
[12]
  Population Apoptotic (%): 30% and 26% and 20%
  Population Fragmented Nuclei (%): 6% and 5% and 8%
  Population Healthy Nuclei (%): 78% and 75% and 74%
  Population Hoechst High Intensity Objects (%): 3% and 2%
  Population Membrane Permeable-Phenotype (%): 5% and 2%
  Population Mitochondria Different-Phenotype (%): 27% and 41% and 31%
  Population Mitotic Cells (%): 69% and 73% and 79%
  Population Normal (%): 96% and 97%
  Population Pyknosed Nuclei (%): 15% and 19% and 17%
  Population Tubulin-Different-Phenotype (%): 50% and 52% and 49%
  Total Cell Count: 396 and 327 and 349

## CNCc1ccccc1-c1csc([C@H](C)Nc2nc(C)nc3cc(OC)c(OC)cc23)c1 [BAY-294]
[3]
  Population Apoptotic (%): 83% and 29% and 42%
  Population Fragmented Nuclei (%): 16% and 15% and 12%
  Population Hoechst High Intensity Objects (%): 19% and 16% and 22%
  Population Normal (%): 80% and 83% and 77%
  Population Pyknosed Nuclei (%): 82% and 39% and 67%
  Population Tubulin-Different-Phenotype (%): 50% and 90% and 54%
  Total Cell Count: 623 and 618
[4]
  Population Mitochondria Different-Phenotype (%): 86% and 88% and 34%
  Population Normal (%): 88% and 95% and 96%
  Population Tubulin-Different-Phenotype (%): 71% and 72% and 98%
  Total Cell Count: 864 and 1201
[7]
  Population Apoptotic (%): 71% and 57% and 28%
  Population Fragmented Nuclei (%): 22% and 24% and 13%
  Population Hoechst High Intensity Objects (%): 14% and 18% and 13%
  Population Mitotic Cells (%): 28% and 42% and 72%
  Population Normal (%): 85% and 81% and 86%
  Population Pyknosed Nuclei (%): 77% and 61% and 26%
  Total Cell Count: 631 and 647
[8]
  Population Fragmented Nuclei (%): 8% and 5% and 12%
  Population Membrane Permeable-Phenotype (%): 11% and 30%
  Population Normal (%): 87% and 92% and 96%
  Population Tubulin-Different-Phenotype (%): 49% and 76% and 94%
  Total Cell Count: 903 and 1682
[11]
  Population Apoptotic (%): 79%
  Population Fragmented Nuclei (%): 31%
  Population Healthy Nuclei (%): 0%
  Population Hoechst High Intensity Objects (%): 18%
  Population Membrane Permeable-Phenotype (%): 0%
  Population Mitochondria Different-Phenotype (%): 100%
  Population Mitotic Cells (%): 20%
  Population Normal (%): 81%
  Population Pyknosed Nuclei (%): 68%
  Population Tubulin-Different-Phenotype (%): 100%
[12]
  Population Apoptotic (%): 96%
  Population Fragmented Nuclei (%): 17%
  Population Healthy Nuclei (%): 33%
  Population Hoechst High Intensity Objects (%): 6%
  Population Membrane Permeable-Phenotype (%): 6%
  Population Mitochondria Different-Phenotype (%): 87%
  Population Mitotic Cells (%): 3%
  Population Normal (%): 93%
  Population Pyknosed Nuclei (%): 49%
  Population Tubulin-Different-Phenotype (%): 96%
